Results of several laboratories.
Each line is one published result; the experiments were not run side by side.
Target: MAP kinase-activated protein kinase 5 (MAPKAPK5, Homo sapiens, UniProt Q8IW41)
One construct used (Q8IW41 1-473): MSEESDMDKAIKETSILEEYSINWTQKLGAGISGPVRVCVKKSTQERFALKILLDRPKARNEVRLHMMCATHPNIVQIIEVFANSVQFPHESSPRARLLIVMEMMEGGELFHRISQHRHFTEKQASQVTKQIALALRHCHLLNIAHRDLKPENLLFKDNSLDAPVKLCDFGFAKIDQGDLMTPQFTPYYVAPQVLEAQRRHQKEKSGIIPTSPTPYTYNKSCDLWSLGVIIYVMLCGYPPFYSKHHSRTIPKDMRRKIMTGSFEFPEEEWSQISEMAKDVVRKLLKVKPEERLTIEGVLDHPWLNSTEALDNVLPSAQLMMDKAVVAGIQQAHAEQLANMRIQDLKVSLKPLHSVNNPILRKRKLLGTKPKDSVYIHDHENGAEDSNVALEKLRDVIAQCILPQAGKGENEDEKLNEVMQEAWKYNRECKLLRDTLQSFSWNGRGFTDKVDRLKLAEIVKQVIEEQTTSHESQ

Compound	observed	mode	method	tested at	quantity	result
Cn1cncc1[C@](O)(COc1ccc(C#N)cc1-c1ccc(OC(F)(F)F)cc1)c1ccc(C#N)cc1	cell-free assay		competition with immobilised ligand	1 µM	remaining binding	90%
COc1ncccc1-c1cnn2ccc(N3CCN(C(=O)OC(C)C)CC3)nc12	binding		competition with immobilised ligand	1 µM	remaining binding	100%
CC(C)(C)c1cc(C=C(C#N)C#N)cc(Br)c1O	enzyme activity	inhibitor		0.5 µM	remaining activity	97.4%
Nc1ncc(-c2nc(N3CCOCC3)nc(N3CCOCC3)n2)c(C(F)F)n1	binding		competition with immobilised ligand	10 µM	remaining binding	72%
N#CC1(c2ccccn2)CCN(Cc2cc(C(=O)O)c(=O)n3ccccc23)CC1	cell-free assay		competition with immobilised ligand	1 µM	remaining binding	56%
Cn1cc(-c2cc(F)cc(N3CCn4c(cc5c4CCCC5)C3=O)c2CO)cc(Nc2ccc(N3CCN(C4COC4)CC3)cn2)c1=O	enzyme activity	inhibitor		0.1 µM	inhibition	9%
COc1cc(Nc2ncc(F)c(Nc3ccc4c(n3)NC(=O)C(C)(C)O4)n2)cc(OC)c1OC	binding		competition with immobilised ligand	10 µM	inhibition	19%
C#Cc1n[nH]c2c(-c3cn([C@@H](C)c4ccccc4)c(=O)[nH]c3=O)cc(F)cc12	enzyme activity	inhibitor		0.1 µM	inhibition	1.8%
O=c1[nH]c2ccccc2n1C1CCN(Cc2ccc(-c3[nH]c4cc5ncnc5cc4nc3-c3ccccc3)cc2)CC1	cell-free assay			0.5 µM	remaining signal	97.4%
Cn1cc(-c2cccc(N3CCc4c(sc5c4CC(C)(C)C5)C3=O)c2CO)cc(Nc2ccncn2)c1=O	enzyme activity	inhibitor		1 µM	inhibition	3%
C#Cc1n[nH]c2c(-c3cn(C(C)c4ccccn4)c(=O)[nH]c3=O)cc(F)cc12 (centres unmarked)	enzyme activity	inhibitor		1 µM	inhibition	5.8%
